Results reported in ChEMBL document CHEMBL1131182, “Anti-AIDS agents. 34. Synthesis and structure-activity relationships of betulin derivatives as anti-HIV agents” (J Med Chem, 1998).
pEC50, pIC50: −log10 of the molar value.

Columns and labels:
H9 [1] = test: Anti-HIV activity against acutely infected H9 lymphocytes. Activity expressed as concentration of compound able to suppress HIV replication by 50%.; format: functional, cell-based; settings: Homo sapiens
Method in brief: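 H9 cells (RPMI 1640, 10% FCS, L-glutamine, 37 °C, 5% CO2, log phase) infected 1 h with HIV-1 IIIB at MOI 0.1-0.01, washed and plated at 4 × 10^5 cells/mL with DMSO-dissolved samples (screen 100, 20, 4, 0.8 µg/mL final, further dilutions for actives). After 4 days, supernatant p24 was measured by antigen-capture ELISA against a standard curve. EC50 is 50% suppression of replication; at least two experiments averaged.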

H9 [2] = test: Anti-HIV activity against acutely infected H9 lymphocytes. Activity expressed as concentration of compound toxic to 50% of mock-infected H9 cells.; format: functional, cell-based; settings: Homo sapiens
Method in brief: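 Uninfected H9 cells were exposed to DMSO-dissolved samples (screen 100, 20, 4, 0.8 µg/mL final) for 4 days at 37 °C, 5% CO2. Remaining cells were counted with a counter against medium-only controls. IC50 is the concentration toxic to 50% of mock-infected cells; at least two experiments averaged.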

[3] = Therapeutic Index is the […] of the IC50 to that of EC50; format: cell-based; settings: human, H9 cells; read-out: TI

pEC50 (H9 [1])	Structure (SMILES)	pIC50 (H9 [2])	selectivity ratio [3]
7.23	CC(CC(=O)O)CC(=O)OC[C@]12CC[C@@H](C(C)C)[C@@H]1[C@H]1CC[C@@H]3[C@@]4(C)CC[C@H](OC(=O)CC(C)CC(=O)O)C(C)(C)[C@@H]4CC[C@@]3(C)[C@]1(C)CC2 (stereo not given in full)	4.72	325
5.37	C=C(C)[C@@H]1CC[C@]2(COC(=O)CC3(CC(=O)O)CCCC3)CC[C@]3(C)[C@H](CC[C@@H]4[C@@]5(C)CCC(=O)C(C)(C)[C@@H]5CC[C@]43C)[C@@H]12	4.89	3
–	C=C(C)[C@@H]1CC[C@]2(C(=O)O)CC[C@]3(C)[C@H](CC[C@@H]4[C@@]5(C)CC[C@H](OC(=O)COCC(=O)O)C(C)(C)[C@@H]5CC[C@]43C)[C@@H]12	–	1170
5.07	C=C(C)[C@@H]1CC[C@]2(COC(=O)CC3(CC(=O)O)CCCC3)CC[C@]3(C)[C@H](CC[C@@H]4[C@@]5(C)CC=CC(C)(C)[C@@H]5CC[C@]43C)[C@@H]12	4.44	4.3
–	CCC(C)(CC(=O)O)CC(=O)OC[C@]12CC[C@@H](C(C)C)[C@@H]1[C@H]1CC[C@@H]3[C@@]4(C)CC[C@H](OC(=O)CC(C)(CC)CC(=O)O)C(C)(C)[C@@H]4CC[C@@]3(C)[C@]1(C)CC2 (stereo not given in full)	–	248
> 9.46	C=C(C)[C@@H]1CC[C@]2(C(=O)O)CC[C@]3(C)[C@H](CC[C@@H]4[C@@]5(C)CC[C@H](OC(=O)CC(C)(C)C(=O)O)C(C)(C)[C@@H]5CC[C@]43C)[C@@H]12 [BEVIRIMAT]	< 5.15	> 20000
5.32	C=C(C)[C@@H]1CC[C@]2(CNC(=O)CC3(CC(=O)O)CCCC3)CC[C@]3(C)[C@H](CC[C@@H]4[C@@]5(C)CC[C@H](NC(=O)CC6(CC(=O)O)CCCC6)C(C)(C)[C@@H]5CC[C@]43C)[C@@H]12	4.82	3.1
4.99	C=C(COC(C)=O)[C@@H]1CC[C@]2(COC(C)=O)CC[C@]3(C)[C@H](CC[C@@H]4[C@@]5(C)CC[C@H](OC(C)=O)C(C)(C)[C@@H]5CC[C@]43C)[C@@H]12	4.60	2.5
6.24	C=C(C)[C@@H]1CC[C@]2(CNC(=O)CC(C)(C)CC(=O)O)CC[C@]3(C)[C@H](CC[C@@H]4[C@@]5(C)CC[C@H](NC(=O)CC(C)(C)CC(=O)O)C(C)(C)[C@@H]5CC[C@]43C)[C@@H]12	4.69	36.6
5.34	C=C(C)[C@@H]1CC[C@]2(/C=N/OC(=O)CC(C)(C)CC(=O)O)CC[C@]3(C)[C@H](CC[C@@H]4[C@@]5(C)CC/C(=N\OC(=O)CC(C)(C)CC(=O)O)C(C)(C)[C@@H]5CC[C@]43C)[C@@H]12	4.81	3.4
5.68	C=C(C)[C@@H]1CC[C@]2(COC(=O)CC3(CC(=O)O)CCCC3)CC[C@]3(C)[C@H](CC[C@@H]4[C@@]5(C)CC[C@H](O)C(C)(C)[C@@H]5CC[C@]43C)[C@@H]12	4.88	6.1
–	C=C(C)[C@@H]1CC[C@]2(CO)CC[C@]3(C)[C@H](CC[C@@H]4[C@@]5(C)CC=CC(C)(C)[C@@H]5CC[C@]43C)[C@@H]12	–	2.7
–	C=C(C)[C@@H]1CC[C@]2(COC(=O)CC3(CC(=O)O)CCCC3)CC[C@]3(C)[C@H](CC[C@@H]4[C@@]5(C)CC[C@H](OC(=O)CC6(CC(=O)O)CCCC6)C(C)(C)[C@@H]5CC[C@]43C)[C@@H]12	–	267
–	CC(C)[C@@H]1CC[C@]2(COC(=O)CC3(CC(=O)O)CCCC3)CC[C@]3(C)[C@H](CC[C@@H]4[C@@]5(C)CC[C@H](OC(=O)CC6(CC(=O)O)CCCC6)C(C)(C)[C@@H]5CC[C@]43C)[C@@H]12	–	37
–	C=C(C)[C@@H]1CC[C@]2(COC(=O)CC(C)(C)CC(=O)O)CC[C@]3(C)[C@H](CC[C@@H]4[C@@]5(C)CCC(=O)C(C)(C)[C@@H]5CC[C@]43C)[C@@H]12	–	2.9
–	C=C(C)[C@@H]1CC[C@]2(COC(=O)CC(C)(C)CC(=O)O)CC[C@]3(C)[C@H](CC[C@@H]4[C@@]5(C)CC[C@H](O)C(C)(C)[C@@H]5CC[C@]43C)[C@@H]12	–	7.8
–	C=C(C)[C@@H]1CC[C@]2(CO)CC[C@]3(C)[C@H](CC[C@@H]4[C@@]5(C)CC[C@H](O)C(C)(C)[C@@H]5CC[C@]43C)[C@@H]12 [BETULIN]	–	1.9
–	C=C(C)[C@@H]1CC[C@]2(C(=O)O)CC[C@]3(C)[C@H](CC[C@@H]4[C@@]5(C)CC[C@H](OC(=O)C(C)(C)CC(=O)O)C(C)(C)[C@@H]5CC[C@]43C)[C@@H]12	–	5.9
–	C=C(C)[C@@H]1CC[C@]2(COC(=O)CC(C)(C)CC(=O)O)CC[C@]3(C)[C@H](CC[C@@H]4[C@@]5(C)CC=CC(C)(C)[C@@H]5CC[C@]43C)[C@@H]12	–	5.2
–	C=C(C)[C@@H]1CC[C@]2(COC(=O)CC(C)(CC)CC(=O)O)CC[C@]3(C)[C@H](CC[C@@H]4[C@@]5(C)CC[C@H](OC(=O)CC(C)(CC)CC(=O)O)C(C)(C)[C@@H]5CC[C@]43C)[C@@H]12 (stereo not given in full)	–	3480
–	C=C(C)[C@@H]1CC[C@]2(COC(=O)CC(C)(C)CC(=O)O)CC[C@]3(C)[C@H](CC[C@@H]4[C@@]5(C)CC[C@H](OC(=O)CC(C)(C)CC(=O)O)C(C)(C)[C@@H]5CC[C@]43C)[C@@H]12	–	21500
–	CC(C)[C@@H]1CC[C@]2(COC(=O)CC(C)(C)CC(=O)O)CC[C@]3(C)[C@H](CC[C@@H]4[C@@]5(C)CC[C@H](OC(=O)CC(C)(C)CC(=O)O)C(C)(C)[C@@H]5CC[C@]43C)[C@@H]12	–	2250

Structure (SMILES)	pEC50 (H9 [1])	pIC50 (H9 [2])	selectivity ratio [3]
C=C(CO)[C@@H]1CC[C@]2(CO)CC[C@]3(C)[C@H](CC[C@@H]4[C@@]5(C)CC[C@H](O)C(C)(C)[C@@H]5CC[C@]43C)[C@@H]12 [30-HYDROXY-BETULIN]	4.29	< 3.85	2.8
C=C(C)[C@@H]1CC[C@]2(CO)CC[C@]3(C)[C@H](CC[C@@H]4[C@@]5(C)CC[C@@H](O)C(C)(C)[C@@H]5CC[C@]43C)[C@@H]12 [3-EPI-BETULIN]	5.44	4.91	3.4
C=C(C)[C@@H]1CC[C@]2(COC(=O)CCC(=O)O)CC[C@]3(C)[C@H](CC[C@@H]4[C@@]5(C)CC[C@H](OC(=O)CCC(=O)O)C(C)(C)[C@@H]5CC[C@]43C)[C@@H]12	5.42	4.45	9.3
C=C(C)[C@@H]1CC[C@]2(/C=N/O)CC[C@]3(C)[C@H](CC[C@@H]4[C@@]5(C)CC/C(=N\O)C(C)(C)[C@@H]5CC[C@]43C)[C@@H]12 [BETULIN-3,28-DIOXIME]	5.97	5.26	5.1
C=C(C)[C@@H]1CC[C@]2(COC(=O)CC(C)(C)CC(=O)O)CC[C@]3(C)[C@H](CC[C@@H]4[C@@]5(C)CC[C@@H](OC(=O)CC(C)(C)CC(=O)O)C(C)(C)[C@@H]5CC[C@]43C)[C@@H]12	< 4.86	4.47	< 2.4
